This test has as its target Platelet-activating factor acetylhydrolase 2, cytoplasmic (Mus musculus) (UniProt Q8VDG7). Put plainly: off-target mouse PAFAH2 activity blockade – cell lysate, gel-based competitive ABPP, fluorescence, selectivity assay for pPAFAH inhibitor project, late-stage follow-up (AID 588767). The note with it: BW5147 T-cell soluble proteome, FP-Rh, stronger effect = higher value. An outline of the steps: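 Test system: mouse T-cell soluble proteome with native PAFAH2; Input: proteome 1 mg/mL; Schedule: compound pre-incubation 30 min and probe labelling 30 min, both 37 °C; Technique: in-gel fluorescence after SDS-PAGE; Evaluation: percent inhibition from PAFAH2 band integrated optical density versus DMSO control.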

Each structure is given as a SMILES string. Activity calls are given as the source filed them.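 Rule for the calls: active = inhibition of at least 50% at 0.1 µM compound; inactive = inhibition below 50%.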

Chain of Platelet-activating factor acetylhydrolase 2, cytoplasmic (Mus musculus) (Q8VDG7 whole entry, looked up): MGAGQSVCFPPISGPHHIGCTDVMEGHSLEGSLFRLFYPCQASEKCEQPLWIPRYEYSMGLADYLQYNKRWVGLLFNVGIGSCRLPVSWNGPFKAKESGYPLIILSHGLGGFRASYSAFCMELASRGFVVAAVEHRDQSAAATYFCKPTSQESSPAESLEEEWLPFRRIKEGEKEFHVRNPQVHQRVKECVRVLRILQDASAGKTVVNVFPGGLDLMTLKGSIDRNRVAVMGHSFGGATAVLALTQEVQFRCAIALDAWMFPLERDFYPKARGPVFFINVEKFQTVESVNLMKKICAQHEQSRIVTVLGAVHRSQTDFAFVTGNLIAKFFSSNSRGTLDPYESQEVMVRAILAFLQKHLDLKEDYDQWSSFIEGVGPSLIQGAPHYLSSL

Take `Cc1cc(N2CCN(C(=O)Oc3ccc(-c4ccccc4)cn3)CC2)c2ccccc2n1`: the inhibition (as a rule, the percentage by which the read-out fell short of the control) reads like this: (at 0.1 µM) 0% (inactive); (inhibition, at 1 µM) 0%; (inhibition, at 10 µM) 0%.

With `COc1ccc2cc(-c3cnn(C(=O)N4CCCC4)n3)ccc2c1`, where the note is “at 0.1 µM”, the inhibition was 100%.

Values taken from PubChem BioAssay AID588767 (The Scripps Research Institute Molecular Screening Center, 2011).
